Results as given in ChEMBL document CHEMBL1765030, “Discovery and preclinical evaluation of a novel class of cytotoxic propynoic acid carbamoyl methyl amides (PACMAs)” (J Med Chem, 2011).
Active and inactive are the calls of the source. The calls are words filed in the database; no cut-off is given here.

Tests used:
[1] = system: MDA-MB-435; experiment: Induction of apoptosis in human MDA-MB-435 cells assessed as viable cells at 10 uM after 48 hrs using by annexin V and propidium iodide staining by flow cytometry relative to control; assay type: functional; details: MDA-MB-435, 48 h, read-out: Activity
Method in brief: (§1)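 Treatment was 10 μM for 24 and 48 h, with an untreated 48 h control run in parallel. Floating and adherent cells were pooled and stained with annexin V-FITC/propidium iodide, then read by flow cytometry (FITC and PE channels). Quadrants: annexin−/PI− viable; annexin+/PI− early apoptotic; annexin+/PI+ late apoptotic; lower right necrotic/debris.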

[2] = system: MDA-MB-435; experiment: Induction of apoptosis in human MDA-MB-435 cells assessed as pre-necrotic cells at 10 uM after 48 hrs using by annexin V and propidium iodide staining by flow cytometry relative to control; assay type: functional; method in brief: as §1
[3] = system: MDA-MB-435; experiment: Induction of apoptosis in human MDA-MB-435 cells assessed as necrotic cells at 10 uM after 48 hrs using by annexin V and propidium iodide staining by flow cytometry relative to control; assay type: functional; method in brief: as §1
[4] = system: NCI/ADR-RES; experiment: Cytotoxicity against human NCI/ADR-RES cells after 72 hrs by MTT assay; assay type: functional, cell-based
[5] = system: MDA-MB-435; experiment: Induction of apoptosis in human MDA-MB-435 cells assessed as viable cells at 10 uM after 24 hrs using by annexin V and propidium iodide staining by flow cytometry relative to control; assay type: functional; details: MDA-MB-435, 24 h, read-out: Activity; method in brief: as §1
[6] = Octanol-water distribution coefficient, log P of the compound; assay type: physicochemical
[7] = system: HCT-116; experiment: Cytotoxicity against human HCT116 cells […] after 72 hrs by MTT assay; assay type: functional, cell-based; details: HCT-116, 72 h
Method in brief: (§2)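 Cells were attached overnight, then continuously exposed to drug for 72 h. MTT (0.5 mg/mL final) was added for 4 h at 37 °C, formazan dissolved in DMSO, and A570 read; all in triplicate. IC50 came from log(concentration) vs % cells killed. Media: RPMI-1640 for HT29, HCT116 p53+/+ and p53−/−, and HEY; DMEM for MDA-MB-435 and UMUC3; all with 10% FBS, 37 °C, 5% CO₂.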

[8] = system: MDA-MB-435; experiment: Increase of mitochondrial superoxide accumulation in human MDA-MB-435 cells at IC50 to 3 times IC50 after 24 hrs by flow cytometry; assay type: functional, cell-based
Method in brief: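 Cells were drug-treated at two concentrations for 24 h, then loaded with 5 μM MitoSOX Red for 10 min at 37 °C and washed three times in HBSS. Cells were either viewed by fluorescence microscopy or trypsinized, washed twice in HBSS and read by flow cytometry; untreated cells served as control.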

[9] = system: MDA-MB-435; experiment: Induction of apoptosis in human MDA-MB-435 cells assessed as pre-necrotic cells at 10 uM after 24 hrs using by annexin V and propidium iodide staining by flow cytometry relative to control; assay type: functional; method in brief: as §1
[10] = system: MDA-MB-435; experiment: Induction of apoptosis in human MDA-MB-435 cells assessed as apoptotic cells at 10 uM after 24 hrs using by annexin V and propidium iodide staining by flow cytometry relative to control; assay type: functional; method in brief: as §1
[11] = system: MDA-MB-435; experiment: Cytotoxicity against human MDA-MB-435 cells after 72 hrs by MTT assay; assay type: functional, cell-based; details: MDA-MB-435, 72 h; method in brief: as §2
[12] = system: MDA-MB-435; experiment: Cytotoxicity against human MDA-MB-435 cells at 1 uM after 24 hrs using crystal violet staining by colony formation assay; assay type: functional, cell-based
Method in brief: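 Cells were plated at 1000 per well, attached overnight, and exposed to 1 μM for 24 h. They were then washed and grown in fresh medium for 8–10 days until colonies formed, fixed in 1% glutaraldehyde for 30 min, and stained with 2% crystal violet for 30 min. Vehicle was DMSO.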

[13] = system: UMUC3; experiment: Cytotoxicity against human UM-UC-3 cells after 72 hrs by MTT assay; assay type: functional, cell-based; details: UMUC3, 72 h; method in brief: as §2
[14] = system: HEY; experiment: Cytotoxicity against human HEY cells after 72 hrs by MTT assay; assay type: functional, cell-based; method in brief: as §2
[15] = system: HT-29; experiment: Cytotoxicity against human HT-29 cells after 72 hrs by MTT assay; assay type: functional, cell-based; details: HT-29, 72 h; method in brief: as §2
[16] = system: Mus musculus; experiment: Toxicity in human MDA-MB-435 cells xenografted athymic nude mouse assessed as change in doy weight at 10 mg/kg, ip for 9 days followed by 20 mg/kg, ip for 5 days followed by 40 mg/kg, ip for 12 days; assay type: organism-based; details: in vivo
Method in brief: (§3)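 Athymic nude mice were inoculated s.c. on the rear flank with 1.5 × 10⁶ log-phase MDA-MB-435 cells. At ~100 mm³ average tumor volume, mice were randomized (n = 8) to vehicle (10% DMSO/90% sesame oil) or drug, given i.p. once daily, dosed by group mean body weight. Caliper tumor measurements were taken twice weekly, volume = d²×D/2; mice were followed 17 days after dosing ended, with body weight monitored.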

[17] = system: HCT-116; experiment: Cytotoxicity against p53 deficient human HCT116 cells […] after 72 hrs by MTT assay; assay type: functional, cell-based; details: HCT-116, 72 h; method in brief: as §2
[18] = system: MDA-MB-435; experiment: Induction of apoptosis in human MDA-MB-435 cells assessed as apoptotic cells at 10 uM after 48 hrs using by annexin V and propidium iodide staining by flow cytometry relative to control; assay type: functional; method in brief: as §1
[19] = system: MDA-MB-435; experiment: Antitumor activity against human MDA-MB-435 cells xenografted in athymic nude mouse assessed as reduction of tumor burden at 10 mg/kg, ip for 9 days followed by 20 mg/kg, ip for 5 days followed by 40 mg/kg, ip for 12 days; assay type: functional, organism-based; method in brief: as §3
[20] = system: MDA-MB-435; experiment: Induction of apoptosis in human MDA-MB-435 cells assessed as necrotic cells at 10 uM after 24 hrs using by annexin V and propidium iodide staining by flow cytometry relative to control; assay type: functional; method in brief: as §1
[21] = system: 5637; experiment: Cytotoxicity against human 5637 cells after 72 hrs by MTT assay; assay type: functional, cell-based; details: Homo sapiens, 5637, 72 h
[22] = system: Mus musculus; experiment: Toxicity in human MDA-MB-435 cells xenografted athymic nude mouse assessed as histological changes in organ at 10 mg/kg, ip for 9 days followed by 20 mg/kg, ip for 5 days followed by 40 mg/kg, ip for 12 days; assay type: organism-based; details: in vivo
[23] = system: MDA-MB-435; experiment: Induction of apoptosis in human MDA-MB-435 cells assessed as up-regulation of p53 protein expression at 1 uM after 24 to 72 hrs by Western blotting; assay type: functional, cell-based
Method in brief: (§4)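 Cells were treated with 1 μM for 24–72 h and lysed in 50 mM Tris-HCl pH 7.5, 150 mM NaCl, 1% NP-40. Equal protein (BCA) was run on 10% tris-glycine SDS-PAGE and blotted to nitrocellulose. Membranes were blocked in 5% BSA/PBS for 1 h, probed overnight at 4 °C with anti-p53 or anti-caspase-9 (plus tubulin/GAPDH antibodies), and detected by HRP secondary with ECL imaging.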

[24] = system: MDA-MB-435; experiment: Induction of apoptosis in human MDA-MB-435 cells assessed as decrease of caspase 9 protein expression at 1 uM after 24 to 72 hrs by Western blotting relative to control; assay type: functional; method in brief: as §4
[25] = system: MDA-MB-435; experiment: Cell cycle arrest in human MDA-MB-435 cells assessed as accumulation at G2/M phase at 5 uM after 12 hrs using propidium iodide staining by flow cytometry (reference value: 9%); assay type: functional
[26] = system: MDA-MB-435; experiment: Cell cycle arrest in human MDA-MB-435 cells assessed as accumulation at S phase at 5 uM after 6 hrs using propidium iodide staining by flow cytometry (reference value: 41%); assay type: functional
[27] = system: MDA-MB-435; experiment: Cell cycle arrest in human MDA-MB-435 cells assessed as accumulation at G0/G1 phase at 5 uM after 24 hrs using propidium iodide staining by flow cytometry (reference value: 50%); assay type: functional
[28] = Elimination rate constant in mouse at 24 mg/kg, ip; assay type: ADME, organism-based; set-up: dose 24 mg/kg, route intraperitoneal; details: in vivo
Method in brief: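 Mice received a single 24 mg/kg i.p. injection, with two mice per time point. Blood was drawn into heparinized syringes at set times between 0.5 and 24 h, and plasma was separated by centrifugation and stored at −80 °C. Plasma drug was quantified by validated LC-MS (lowest quantification level 1 ng/mL), and parameters were derived by noncompartmental analysis.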

[29] = system: MDA-MB-435; experiment: Cell cycle arrest in human MDA-MB-435 cells assessed as accumulation at G0/G1 phase at 5 uM after 12 hrs using propidium iodide staining by flow cytometry (reference value: 50%); assay type: functional
[30] = system: MDA-MB-435; experiment: Cell cycle arrest in human MDA-MB-435 cells assessed as accumulation at G2/M phase at 5 uM after 6 hrs using propidium iodide staining by flow cytometry (reference value: 9%); assay type: functional
[31] = system: MDA-MB-435; experiment: Cell cycle arrest in human MDA-MB-435 cells assessed as accumulation at G2/M phase at 5 uM after 24 hrs using propidium iodide staining by flow cytometry (reference value: 9%); assay type: functional
[32] = system: MDA-MB-435; experiment: Cell cycle arrest in human MDA-MB-435 cells assessed as accumulation at G0/G1 phase at 5 uM after 6 hrs using propidium iodide staining by flow cytometry (reference value: 50%); assay type: functional
[33] = system: MDA-MB-435; experiment: Cell cycle arrest in human MDA-MB-435 cells assessed as accumulation at S phase at 5 uM after 12 hrs using propidium iodide staining by flow cytometry (reference value: 41%); assay type: functional
[34] = system: MDA-MB-435; experiment: Cell cycle arrest in human MDA-MB-435 cells assessed as accumulation at S phase at 5 uM after 24 hrs using propidium iodide staining by flow cytometry (reference value: 41%); assay type: functional

Work on `C#CC(=O)N(c1cccc(C(F)(F)F)c1)C(C(=O)NC1CCCC1)c1cccc(OC)c1` (configuration not stated) yielded a viability at 10 µM [1] of 52%, an Activity [2] of 10% and an Activity [3] of 37%. The IC50 [4] was 200 nM, the viability at 10 µM [5] was 93% and the logP [6] was 3.7. For the same compound, the IC50 [7] was > 10 µM, the Activity [8] was “Active” and the Activity [9] was 2%. The Activity [10] was 1%, the IC50 [11] was 6.3 µM and the Activity [12] was “Active”. The IC50 [13] was > 20 µM, the IC50 [14] was 5.2 µM and the IC50 [15] was 7.2 µM. The Activity [16] was 29 g, the IC50 [17] was 8.8 µM and the Activity [18] was 1%. For the same compound, the Activity [19] was “Active”, the Activity [20] was 4% and the IC50 [21] was 600 nM. The Activity [22] was “Non-toxic”.

`C#CC(=O)N(c1cc(OC)cc(OC)c1)C(C(=O)NC1CCCCC1)c1ccc(OC)cc1` (configuration not stated) gave a viability at 10 µM [1] of 53%, an Activity [2] of 9% and an Activity [3] of 35%. For the same compound, the IC50 [4] was 300 nM, the Activity [23] was “Active” and the viability at 10 µM [5] was 95%. The logP [6] was 2.54, the IC50 [7] was 12.5 µM and the Activity [8] was “Active”. For the same compound, the Activity [9] was 2%, the Activity [10] was 1% and the IC50 [11] was 5.4 µM. For the same compound, the Activity [12] was “Active”, the IC50 [13] was > 20 µM and the IC50 [14] was 4.4 µM. For the same compound, the IC50 [15] was 6.3 µM, the IC50 [17] was 11 µM and the “fold change (FC)” value [24] was 2. The Activity [18] was 3%, the Activity [20] was 2% and the IC50 [21] was 2200 nM.

For `C#CC(=O)N(c1ccc(-n2cnnn2)c(C)c1)C(C(=O)NC1CCCC1)c1ccccc1F` (configuration not stated), the viability at 10 µM [1] was 11%, the Activity [2] was 24% and the Activity [25] was 13%. The Activity [3] was 62%, the Activity [26] was 51% and the Activity [27] was 33%. The k el [28] was 5.72e-05 s⁻¹, the Activity [29] was 36% and the Activity [30] was 9%. It also gave an IC50 [4] of 1000 nM, a viability at 10 µM [5] of 66% and an Activity [31] of 16%. The Activity [32] was 40%, the logP [6] was 3.91 and the IC50 [7] was 6.3 µM. For the same compound, the Activity [33] was 51%, the Activity [8] was “Active” and the Activity [9] was 6%. The Activity [10] was 1%, the IC50 [11] was 1.4 µM and the Activity [12] was “Active”. The IC50 [13] was 6.3 µM, the IC50 [14] was 1.5 µM and the IC50 [15] was 1.8 µM. It also gave an IC50 [17] of 5.5 µM, an Activity [18] of 3% and an Activity [20] of 27%. It also gave an Activity [34] of 51% and an IC50 [21] of 700 nM.
